A word on the EC50: it is the concentration needed to bring the measured effect to its halfway point.

Values after ≈ are worked out from the molar mass of the structure shown.

In assay [1] the test system is Meloidogyne incognita. In words: Nematicidal activity against Meloidogyne incognita J2 (root-knot nematode) assessed as paralysis measured after 1 day at 28 degC. The following applies: 24 h. The assay is classed as functional, organism-based. In short, it runs like this: (§1)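 Freshly hatched (24 h) M. incognita J2 were taken from infested tomato roots. Each well held 25 J2 immersed in test solution, kept in the dark at 28 °C. Ethanol stocks were diluted in water with Tween-20 (final ethanol ≤1%, Tween-20 ≤0.3% v/v); water-soluble acids were made up in water. J2 were scored motile or paralyzed by inverted microscope and corrected for water-control paralysis (Schneider-Orelli). EC50 came from log-logistic regression; two experiments, six replicates each.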

Assay [2] relates to Meloidogyne incognita. The experiment in a line: Nematicidal activity against Meloidogyne incognita J2 (root-knot nematode) assessed as paralysis measured after 1 hr at 28 degC. The format is functional, organism-based. In short, it runs like this:
as §1

Assay [3] deals with Meloidogyne incognita. The experiment in a line: Nematicidal activity against Meloidogyne incognita J2 (root-knot nematode) assessed as paralysis measured at 500 ug/mL by fumigant assay. The format is functional. A digest of the protocol:
(§2)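 Vapour-exposure microwell test with 24 h-old J2 from infested tomato roots, kept in the dark at 28 °C. Test solution went into one well and J2 in tap water into the four adjacent wells, with one dose per plate. Paralysis in the adjacent wells (120 J2 per replicate) was scored by microscope as motile or paralyzed and corrected for water-control paralysis (Schneider-Orelli). Two experiments, six replicates.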

The subject of assay [4] is Meloidogyne incognita. In words: Nematicidal activity against Meloidogyne incognita J2 (root-knot nematode) assessed as paralysis measured after 1 day at 28 degC by fumigant assay. The format is functional, organism-based. The following applies: 24 h. In short, it runs like this:
as §2

For the compound `OCc1ccco1` [FURFURYL ALCOHOL], the figures for the EC50 with Meloidogyne incognita [1] and in the assay with Meloidogyne incognita [2] were 41.2 µg/mL (≈ 420 µM) and above 100 µg/mL, respectively.
Consider `CCOP(=O)(SC(C)CC)N1CCSC1=O` (stereo not given) [FOSTHIAZATE], for which the 50% effective concentration (EC50) with Meloidogyne incognita [1] was 0.4 µg/mL (≈ 1.41 µM); with Meloidogyne incognita [2], 3.3 µg/mL (≈ 11.6 µM).
As for `CCCC(=O)O` [BUTYRIC ACID], in the assay on Meloidogyne incognita [3], the Activity is above 30 µg/mL. In addition, the concentration giving a half-maximal response (EC50) is 40.7 µg/mL (≈ 462 µM) with Meloidogyne incognita [1] and 69.8 µg/mL (≈ 792 µM) in the assay with Meloidogyne incognita [2].
In the case of `CCCCCCCCCCCCCCCC(=O)O` [PALMITIC ACID], the EC50 with Meloidogyne incognita [1] and with Meloidogyne incognita [2] was above 500 µg/mL throughout.
On to `CC(=O)O` [ACETIC ACID], for which the EC50 in the assay on Meloidogyne incognita [1] was determined as 38.3 µg/mL (≈ 638 µM); with Meloidogyne incognita [2], 64 µg/mL (≈ 1070 µM).
For `O=Cc1ccc(CO)o1` [AES-103], in that order: 45.7 µg/mL (≈ 362 µM) and above 100 µg/mL.
As to `CCCCCCCCCC(=O)O` [DECANOIC ACID], the EC50 in the assay on Meloidogyne incognita [1] came out at 248 µg/mL (≈ 1440 µM); in the assay on Meloidogyne incognita [2], 354 µg/mL (≈ 2050 µM).
As to `O=Cc1ccco1` [FURFURAL], the EC50 in the assay with Meloidogyne incognita [4] was found to be 24.1 µg/mL (≈ 251 µM); in the assay on Meloidogyne incognita [1], 8.5 µg/mL (≈ 88.5 µM); in the assay on Meloidogyne incognita [2], 11.4 µg/mL (≈ 119 µM).
In the case of `CCCCCC(=O)O` [HEXANOATE], the EC50 with Meloidogyne incognita [1] amounted to 41.1 µg/mL (≈ 354 µM); with Meloidogyne incognita [2], 88.7 µg/mL (≈ 764 µM).

(Values after ChEMBL document CHEMBL3045148, “nematicidal carboxylic acids and aldehydes from Melia azedarach fruits” (J Agric Food Chem, 2010).)
